Reference: ChEMBL document CHEMBL1127457, “Nonpeptide renin inhibitors with good intraduodenal bioavailability and efficacy in dog” (J Med Chem, 1994)

tested on: not listed separately; experiment: Partition coefficient (logD6.5); settings: octanol/water, pH 6.5

Row | Compound | logD
1 | CCCC[C@H](N[C@@H](Cc1ccccc1)C(=O)N1CCC(OCOC)CC1)C(=O)N[C@@H](CC1CCCCC1)[C@@H](O)C[C@H](C(=O)NCCN1CCCCC1)C(C)C | > 5
2 | CCCC[C@H](N[C@@H](Cc1ccccc1)C(=O)N1CCC(OCOC)CC1)C(=O)N[C@@H](CC1CCCCC1)[C@@H](O)C[C@H](C(=O)NCc1ccncc1)C(C)C | > 5

tested on: not listed separately; experiment: Average peak plasma concentration of compound after 10 mg/kg intraduodenal administration to Ferret; settings: plasma

Row | Compound | Cmax
3 | CCCC[C@H](N[C@@H](Cc1ccccc1)C(=O)N1CCC(OCOC)CC1)C(=O)N[C@@H](CC1CCCCC1)[C@@H](O)C[C@H](C(=O)NCCN1CCCCC1)C(C)C | 3730 ng/mL

tested on: not listed separately; experiment: Average area under curve at 10 mg/kg dose after intraduodenal administration to Ferret; settings: in vivo

Row | Compound | AUC
4 | CCCC[C@H](N[C@@H](Cc1ccccc1)C(=O)N1CCC(OCOC)CC1)C(=O)N[C@@H](CC1CCCCC1)[C@@H](O)C[C@H](C(=O)NCCN1CCCCC1)C(C)C | 5680 ng·h/mL

target: T1, Renin (Rattus norvegicus, UniProt P08424); experiment: Tested in vitro for its ability to inhibit the rat plasma renin; assay type: cell-free; settings: not given
T1 sequence (P08424 whole entry): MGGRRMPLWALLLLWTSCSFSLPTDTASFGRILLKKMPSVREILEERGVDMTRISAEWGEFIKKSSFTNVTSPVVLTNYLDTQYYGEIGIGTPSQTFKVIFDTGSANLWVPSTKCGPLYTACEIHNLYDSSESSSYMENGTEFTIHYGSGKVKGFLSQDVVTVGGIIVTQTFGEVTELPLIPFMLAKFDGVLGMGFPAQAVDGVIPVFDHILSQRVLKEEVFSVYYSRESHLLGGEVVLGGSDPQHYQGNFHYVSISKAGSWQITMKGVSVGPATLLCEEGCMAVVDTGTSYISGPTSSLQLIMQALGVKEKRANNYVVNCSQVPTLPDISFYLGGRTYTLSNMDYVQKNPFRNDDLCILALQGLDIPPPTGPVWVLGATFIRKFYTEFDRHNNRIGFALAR
In short: (§1)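 IC50 against renin in plasma from the named species (dog, ferret, human, rat); single determination in most cases.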

Row | Compound | IC50
5 | CCCC[C@H](N[C@@H](Cc1ccccc1)C(=O)N1CCC(OCOC)CC1)C(=O)N[C@@H](CC1CCCCC1)[C@@H](O)C[C@H](C(=O)NCc1ccncc1)C(C)C | 10000 nM

tested on: not listed separately; experiment: Oral bioavailability in ferret; settings: in vivo

Row | Compound | bioavailability
6 | CCCC[C@H](N[C@@H](Cc1ccccc1)C(=O)N1CCC(OCOC)CC1)C(=O)N[C@@H](CC1CCCCC1)[C@@H](O)C[C@H](C(=O)NCCN1CCCCC1)C(C)C | 33%

tested on: not listed separately; experiment: Average peak plasma concentration of compound after 1 mg/kg intravenous administration to rat; settings: plasma

Row | Compound | Cmax
7 | CCCC[C@H](N[C@@H](Cc1ccccc1)C(=O)N1CCC(OCOC)CC1)C(=O)N[C@@H](CC1CCCCC1)[C@@H](O)C[C@H](C(=O)NCCN1CCCCC1)C(C)C | 1000 ng/mL
8 | CCCC[C@H](N[C@@H](Cc1ccccc1)C(=O)N1CCC(OCOC)CC1)C(=O)N[C@@H](CC1CCCCC1)[C@@H](O)C[C@H](C(=O)NCc1ccncc1)C(C)C | 2480 ng/mL

tested on: not listed separately; experiment: Average peak plasma concentration of compound after 1 mg/kg intravenous administration to Ferret; settings: plasma

Row | Compound | Cmax
9 | CCCC[C@H](N[C@@H](Cc1ccccc1)C(=O)N1CCC(OCOC)CC1)C(=O)N[C@@H](CC1CCCCC1)[C@@H](O)C[C@H](C(=O)NCCN1CCCCC1)C(C)C | 3600 ng/mL

species on record: Homo sapiens; experiment: not given; settings: Liver, Microsome

Row | Compound | Rate (nM min-1 (nM of cytochrome P450)-1)
10 | CCCC[C@H](N[C@@H](Cc1ccccc1)C(=O)N1CCC(OCOC)CC1)C(=O)N[C@@H](CC1CCCCC1)[C@@H](O)C[C@H](C(=O)NCCN1CCCCC1)C(C)C | 4.52
11 | CCCC[C@H](N[C@@H](Cc1ccccc1)C(=O)N1CCC(OCOC)CC1)C(=O)N[C@@H](CC1CCCCC1)[C@@H](O)C[C@H](C(=O)NCc1ccncc1)C(C)C | 0.78

tested on: not listed separately; experiment: Average peak plasma concentration of compound after 10 mg/kg intraduodenal administration to rat; settings: plasma

Row | Compound | Cmax
12 | CCCC[C@H](N[C@@H](Cc1ccccc1)C(=O)N1CCC(OCOC)CC1)C(=O)N[C@@H](CC1CCCCC1)[C@@H](O)C[C@H](C(=O)NCCN1CCCCC1)C(C)C | 360 ng/mL
13 | CCCC[C@H](N[C@@H](Cc1ccccc1)C(=O)N1CCC(OCOC)CC1)C(=O)N[C@@H](CC1CCCCC1)[C@@H](O)C[C@H](C(=O)NCc1ccncc1)C(C)C | 460 ng/mL

target: T2, Renin (Homo sapiens, UniProt P00797); experiment: Tested in vitro for its ability to inhibit the human plasma renin; assay type: cell-free; settings: not given; in short: as §1
T2 sequence (P00797 whole entry): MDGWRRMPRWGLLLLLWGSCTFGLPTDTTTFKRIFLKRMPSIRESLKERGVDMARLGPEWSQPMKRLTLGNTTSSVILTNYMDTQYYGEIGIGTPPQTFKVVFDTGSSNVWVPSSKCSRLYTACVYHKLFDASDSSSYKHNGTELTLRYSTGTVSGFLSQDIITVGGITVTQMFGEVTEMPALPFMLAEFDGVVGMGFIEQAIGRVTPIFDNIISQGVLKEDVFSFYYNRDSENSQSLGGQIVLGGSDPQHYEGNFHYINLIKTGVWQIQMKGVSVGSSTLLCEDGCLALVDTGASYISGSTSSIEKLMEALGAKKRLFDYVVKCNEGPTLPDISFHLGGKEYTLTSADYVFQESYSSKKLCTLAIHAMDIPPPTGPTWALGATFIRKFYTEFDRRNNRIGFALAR

Row | Compound | IC50
14 | CCCC[C@H](N[C@@H](Cc1ccccc1)C(=O)N1CCC(OCOC)CC1)C(=O)N[C@@H](CC1CCCCC1)[C@@H](O)C[C@H](C(=O)NCCN1CCCCC1)C(C)C | 14 nM
15 | CCCC[C@H](N[C@@H](Cc1ccccc1)C(=O)N1CCC(OCOC)CC1)C(=O)N[C@@H](CC1CCCCC1)[C@@H](O)C[C@H](C(=O)NCc1ccncc1)C(C)C | 7.8 nM

target: Renin (Mustela putorius furo); experiment: Tested in vitro for its ability to inhibit the ferret plasma renin; settings: not given

Row | Compound | IC50
16 | CCCC[C@H](N[C@@H](Cc1ccccc1)C(=O)N1CCC(OCOC)CC1)C(=O)N[C@@H](CC1CCCCC1)[C@@H](O)C[C@H](C(=O)NCc1ccncc1)C(C)C | 940 nM

tested on: not listed separately; experiment: Average area under curve for the compound at 1 mg/kg dose after intravenous administration to rat; settings: in vivo

Row | Compound | AUC
17 | CCCC[C@H](N[C@@H](Cc1ccccc1)C(=O)N1CCC(OCOC)CC1)C(=O)N[C@@H](CC1CCCCC1)[C@@H](O)C[C@H](C(=O)NCCN1CCCCC1)C(C)C | 352 ng·h/mL
18 | CCCC[C@H](N[C@@H](Cc1ccccc1)C(=O)N1CCC(OCOC)CC1)C(=O)N[C@@H](CC1CCCCC1)[C@@H](O)C[C@H](C(=O)NCc1ccncc1)C(C)C | 653 ng·h/mL

tested on: not listed separately; experiment: Oral bioavailability in rat; settings: in vivo, intraduodenal, 10 mg/kg

Row | Compound | bioavailability
19 | CCCC[C@H](N[C@@H](Cc1ccccc1)C(=O)N1CCC(OCOC)CC1)C(=O)N[C@@H](CC1CCCCC1)[C@@H](O)C[C@H](C(=O)NCCN1CCCCC1)C(C)C | 15%
20 | CCCC[C@H](N[C@@H](Cc1ccccc1)C(=O)N1CCC(OCOC)CC1)C(=O)N[C@@H](CC1CCCCC1)[C@@H](O)C[C@H](C(=O)NCc1ccncc1)C(C)C | 11%

target: Renin (Canis familiaris); experiment: Tested in vitro for its ability to inhibit the dog plasma renin; settings: not given

Row | Compound | IC50
21 | CCCC[C@H](N[C@@H](Cc1ccccc1)C(=O)N1CCC(OCOC)CC1)C(=O)N[C@@H](CC1CCCCC1)[C@@H](O)C[C@H](C(=O)NCc1ccncc1)C(C)C | 59 nM

tested on: not listed separately; experiment: Partition coefficient (logD7.4); settings: octanol/water, pH 7.4

Row | Compound | logD
22 | CCCC[C@H](N[C@@H](Cc1ccccc1)C(=O)N1CCC(OCOC)CC1)C(=O)N[C@@H](CC1CCCCC1)[C@@H](O)C[C@H](C(=O)NCCN1CCCCC1)C(C)C | > 5
23 | CCCC[C@H](N[C@@H](Cc1ccccc1)C(=O)N1CCC(OCOC)CC1)C(=O)N[C@@H](CC1CCCCC1)[C@@H](O)C[C@H](C(=O)NCc1ccncc1)C(C)C | > 5

tested on: not listed separately; experiment: Average area under curve for the compound at 10 mg/kg dose after intraduodenal administration to rat; settings: in vivo

Row | Compound | AUC
24 | CCCC[C@H](N[C@@H](Cc1ccccc1)C(=O)N1CCC(OCOC)CC1)C(=O)N[C@@H](CC1CCCCC1)[C@@H](O)C[C@H](C(=O)NCCN1CCCCC1)C(C)C | 570 ng·h/mL
25 | CCCC[C@H](N[C@@H](Cc1ccccc1)C(=O)N1CCC(OCOC)CC1)C(=O)N[C@@H](CC1CCCCC1)[C@@H](O)C[C@H](C(=O)NCc1ccncc1)C(C)C | 760 ng·h/mL

tested on: not listed separately; experiment: Average area under curve for compound at 1 mg/kg dose intravenous administration to Ferret; settings: in vivo

Row | Compound | AUC
26 | CCCC[C@H](N[C@@H](Cc1ccccc1)C(=O)N1CCC(OCOC)CC1)C(=O)N[C@@H](CC1CCCCC1)[C@@H](O)C[C@H](C(=O)NCCN1CCCCC1)C(C)C | 1680 ng·h/mL
